Results from ChEMBL document CHEMBL4152207, “Discovery of potent and selective BRD4 inhibitors capable of blocking TLR3-induced acute airway inflammation” (Eur J Med Chem, 2018).
Activity calls are given as the source filed them. No cut-off for these calls is given here.

Experiments:
[1] = molecular target: T1, Bromodomain-containing protein 4 (Homo sapiens, UniProt O60885); test: Inhibition of BRD4 in human SAE cells assessed as reduction in TLR3 agonist poly(I:C) -induced ISG54 RNA expression preincubated for 24 hrs followed by poly(I:C) addition and measured after 4 hrs by SYBR green dye-based qRT-PCR analysis; assay type: cell-based
[2] = molecular target: T1, Bromodomain-containing protein 4; test: Inhibition of BRD4 in human SAE cells assessed as reduction in TLR3 agonist poly(I:C) -induced IL-8 RNA expression preincubated for 24 hrs followed by poly(I:C) addition and measured after 4 hrs by SYBR green dye-based qRT-PCR analysis; assay type: cell-based
[3] = molecular target: T1, Bromodomain-containing protein 4; test: Inhibition of BRD4 in human SAE cells assessed as reduction in TLR3 agonist poly(I:C) -induced grobeta RNA expression preincubated for 24 hrs followed by poly(I:C) addition and measured after 4 hrs by SYBR green dye-based qRT-PCR analysis; assay type: cell-based
[4] = molecular target: T1, Bromodomain-containing protein 4; test: Inhibition of BRD4 in human SAE cells assessed as reduction in TLR3 agonist poly(I:C) -induced ISG56 RNA expression preincubated for 24 hrs followed by poly(I:C) addition and measured after 4 hrs by SYBR green dye-based qRT-PCR analysis; assay type: cell-based
[5] = test system: Mus musculus; test: (§1) Anti-inflammatory activity in poly(I:C)-induced airway inflammation C57BL/6 mouse model assessed as reduction in neutrophils recruitment into bronchoalveolar lavage fluid at 10 mg/kg, ip administered 1 day prior to poly(I:C) stimulation and redosed on day 2 followed by poly(I:C) stimulation by trypan blue staining-based hemocytometric analysis; assay type: functional, organism-based
[6] = test system: Mus musculus; test: Anti-inflammatory activity in poly(I:C)-induced airway inflammation C57BL/6 mouse model assessed as reduction in mCIG5 expression in lung at 10 mg/kg, ip administered 1 day prior to poly(I:C) stimulation and redosed on day 2 followed by poly(I:C) stimulation; assay type: functional, organism-based
Summary of the method: (§2)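 Male C57BL/6J mice, 12 weeks old, were given 10 mg/kg i.p. one day before stimulation. The next day they got a second dose, immediately followed by intranasal poly(I:C) (300 μg in 50 μL PBS) or PBS alone. Compound was taken up in DMSO and diluted in 10% hydroxypropyl β-cyclodextrin in PBS. Mice were euthanized one day later and lung tissue was collected for cytokine expression.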

[7] = molecular target: CREB-binding protein (Homo sapiens, UniProt Q92793); test: Inhibition of CBP (unknown origin) after 1 hr by TR-FRET assay
Sequence of CREB-binding protein (Q92793 whole entry): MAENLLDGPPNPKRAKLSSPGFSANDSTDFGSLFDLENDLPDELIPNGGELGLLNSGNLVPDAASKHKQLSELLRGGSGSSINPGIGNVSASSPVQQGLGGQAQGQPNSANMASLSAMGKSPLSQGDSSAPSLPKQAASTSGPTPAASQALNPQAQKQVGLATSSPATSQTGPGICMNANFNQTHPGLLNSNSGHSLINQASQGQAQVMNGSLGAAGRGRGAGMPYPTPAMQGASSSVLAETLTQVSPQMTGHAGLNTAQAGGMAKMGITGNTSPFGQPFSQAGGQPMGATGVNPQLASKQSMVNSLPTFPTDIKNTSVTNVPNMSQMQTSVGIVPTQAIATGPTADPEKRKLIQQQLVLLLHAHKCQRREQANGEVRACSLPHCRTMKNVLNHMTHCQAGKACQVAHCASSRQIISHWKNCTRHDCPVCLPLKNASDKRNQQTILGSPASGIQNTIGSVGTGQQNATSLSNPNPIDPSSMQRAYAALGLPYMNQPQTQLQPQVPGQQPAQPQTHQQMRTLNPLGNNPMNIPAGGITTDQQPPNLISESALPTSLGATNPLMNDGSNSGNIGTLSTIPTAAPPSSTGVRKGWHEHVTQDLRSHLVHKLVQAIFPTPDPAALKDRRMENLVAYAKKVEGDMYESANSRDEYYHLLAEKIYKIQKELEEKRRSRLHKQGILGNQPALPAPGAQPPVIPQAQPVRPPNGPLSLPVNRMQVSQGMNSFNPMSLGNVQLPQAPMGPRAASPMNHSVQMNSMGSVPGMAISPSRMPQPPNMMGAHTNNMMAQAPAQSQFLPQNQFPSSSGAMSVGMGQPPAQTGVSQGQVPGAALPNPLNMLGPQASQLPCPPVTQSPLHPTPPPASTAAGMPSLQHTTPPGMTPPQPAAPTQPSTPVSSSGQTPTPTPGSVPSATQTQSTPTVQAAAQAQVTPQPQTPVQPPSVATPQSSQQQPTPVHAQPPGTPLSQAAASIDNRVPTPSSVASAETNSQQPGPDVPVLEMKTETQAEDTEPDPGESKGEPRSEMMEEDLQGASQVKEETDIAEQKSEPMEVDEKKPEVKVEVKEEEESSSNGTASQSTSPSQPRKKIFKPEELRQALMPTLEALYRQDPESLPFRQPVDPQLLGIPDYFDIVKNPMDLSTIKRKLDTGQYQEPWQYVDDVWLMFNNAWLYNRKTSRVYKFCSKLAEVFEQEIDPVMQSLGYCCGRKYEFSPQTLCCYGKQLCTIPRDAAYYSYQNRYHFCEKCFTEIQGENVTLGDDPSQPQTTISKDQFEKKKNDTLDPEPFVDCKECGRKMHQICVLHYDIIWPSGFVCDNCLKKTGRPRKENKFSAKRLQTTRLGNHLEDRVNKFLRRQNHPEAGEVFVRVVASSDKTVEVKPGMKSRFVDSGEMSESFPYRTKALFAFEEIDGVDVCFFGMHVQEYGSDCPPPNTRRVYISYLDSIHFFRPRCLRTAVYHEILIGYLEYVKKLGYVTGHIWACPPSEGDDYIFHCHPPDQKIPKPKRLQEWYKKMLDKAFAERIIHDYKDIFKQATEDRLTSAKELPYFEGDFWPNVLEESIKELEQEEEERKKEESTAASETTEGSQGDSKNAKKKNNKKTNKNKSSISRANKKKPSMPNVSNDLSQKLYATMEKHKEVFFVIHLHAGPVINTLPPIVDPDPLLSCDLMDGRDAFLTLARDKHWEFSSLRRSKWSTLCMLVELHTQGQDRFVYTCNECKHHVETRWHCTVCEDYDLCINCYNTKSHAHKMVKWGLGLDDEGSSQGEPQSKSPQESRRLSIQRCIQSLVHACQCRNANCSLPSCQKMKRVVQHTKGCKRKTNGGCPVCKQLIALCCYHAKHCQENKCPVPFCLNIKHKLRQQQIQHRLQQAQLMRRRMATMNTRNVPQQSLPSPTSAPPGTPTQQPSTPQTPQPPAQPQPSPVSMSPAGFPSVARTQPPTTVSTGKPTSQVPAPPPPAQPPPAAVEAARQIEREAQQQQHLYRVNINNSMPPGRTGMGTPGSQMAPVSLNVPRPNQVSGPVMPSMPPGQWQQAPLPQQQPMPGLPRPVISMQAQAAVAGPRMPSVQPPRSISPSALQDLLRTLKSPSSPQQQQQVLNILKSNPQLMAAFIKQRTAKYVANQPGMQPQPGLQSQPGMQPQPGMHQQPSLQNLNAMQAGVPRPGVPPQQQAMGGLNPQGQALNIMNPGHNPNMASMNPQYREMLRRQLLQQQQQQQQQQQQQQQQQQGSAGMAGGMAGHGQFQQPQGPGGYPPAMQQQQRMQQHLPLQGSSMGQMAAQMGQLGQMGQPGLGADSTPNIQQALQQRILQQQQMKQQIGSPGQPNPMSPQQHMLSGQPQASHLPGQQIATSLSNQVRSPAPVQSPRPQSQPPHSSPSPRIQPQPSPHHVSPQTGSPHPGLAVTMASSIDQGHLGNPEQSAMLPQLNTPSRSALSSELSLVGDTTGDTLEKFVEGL
Summary of the method: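 Isolated bromodomain in a kit TR-FRET assay. Inhibitor series 0.01 nM to 100 μM, incubated 1 h at room temperature. Excitation 340 nm, emission read at 620 and 670 nm with 100 μs delay and 500 μs window. IC50 from the sigmoidal plot of the 670/620 ratio against concentration. Mean of at least two runs.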

[8] = test system: Mus musculus; test: Anti-inflammatory activity in poly(I:C)-induced airway inflammation C57BL/6 mouse model assessed as reduction in mIL6 expression in lung at 10 mg/kg, ip administered 1 day prior to poly(I:C) stimulation and redosed on day 2 followed by poly(I:C) stimulation; assay type: functional, organism-based; summary of the method: as §2
[9] = test system: Mus musculus; test: Anti-inflammatory activity in poly(I:C)-induced airway inflammation C57BL/6 mouse model assessed as reduction in mKC expression in lung at 10 mg/kg, ip administered 1 day prior to poly(I:C) stimulation and redosed on day 2 followed by poly(I:C) stimulation; assay type: functional, organism-based; summary of the method: as §2
[10] = test system: Mus musculus; test: Anti-inflammatory activity in poly(I:C)-induced airway inflammation C57BL/6 mouse model assessed as reduction in mISG54 expression in lung at 10 mg/kg, ip administered 1 day prior to poly(I:C) stimulation and redosed on day 2 followed by poly(I:C) stimulation; assay type: functional, organism-based; summary of the method: as §2
[11] = Total clearance in rat at 10 mg/kg, iv; assay type: ADME, organism-based; details: in vivo
[12] = Volume of distribution at steady state in rat at 10 mg/kg, iv; assay type: ADME, organism-based; details: in vivo, read-out: Vdss
[13] = test system: Mus musculus; test: as §1, with “total cells in” for “neutrophils recruitment into”; assay type: functional, organism-based
[14] = Cmax in rat at 20 mg/kg, po; assay type: ADME, organism-based; design: dose 20 mg/kg, route oral; details: in vivo
[15] = AUC (0 to t) in rat at 20 mg/kg, po; assay type: ADME, organism-based; details: in vivo
[16] = Half life in rat at 10 mg/kg, iv; assay type: ADME, organism-based; details: in vivo
[17] = AUC (0 to t) in rat at 10 mg/kg, iv; assay type: ADME, organism-based; details: in vivo

| SMILES | IC50 [1] [µM] | IC50 [2] [µM] | IC50 [3] [µM] | IC50 [4] [µM] | Activity [5] | Activity [6] | IC50 [7] [µM] | Activity [8] | Activity [9] | Activity [10] | clearance [11] [mL/min/kg] | Vd [12] [L/kg] | Activity [13] | Cmax [14] [ng/mL] | AUC(0-t) [15] [ng·h/mL] | half-life [16] [h] | AUC(0-t) [17] [ng·h/mL] |
| --- | --- | --- | --- | --- | --- | --- | --- | --- | --- | --- | --- | --- | --- | --- | --- | --- | --- |
| CC(C)(C)c1cc(-c2nnc(-c3cc(F)cc(Cl)c3)o2)no1 | 7.9 | 4.3 | 3.9 | 7.7 |  |  |  |  |  |  |  |  |  |  |  |  |  |
| Cc1sc2c(c1C)C(c1ccc(Cl)cc1)=N[C@@H](CC(=O)OC(C)(C)C)c1nnc(C)n1-2 |  |  |  |  | inactive | inactive | 9.6 | inactive | inactive | inactive |  |  |  |  |  |  |  |
| COc1cc(OC)c2c(=O)[nH]c(-c3cc(C)c(OCCO)c(C)c3)nc2c1 [APABETALONE] |  |  |  |  | inactive | inactive | > 10 | inactive | inactive | inactive |  |  |  |  |  |  |  |
| Cc1cc(/N=N/c2ccc3c(c2)CCC(=O)N3)c(N)cc1O | 0.49 | 0.53 | 0.58 | 0.51 | Active | Active | > 10 | Active | Active | Active | 11.5 | 0.864 | Active | 80 | 450 | 1.2 | 14700 |
